The text below walks through data of ChEMBL document CHEMBL3351240, “Antinociceptive properties of physalins from Physalis angulata” (J Nat Prod, 2014).

Active and inactive are the calls of the source.

Data set [1] relates to Mus musculus. Kind of data set: CNS toxicity in Swiss Webster mouse assessed as reduction in motor performance at 10 mg/kg, ip after 40 mins by open field test. It counts as organism-based. More on the design: dose 10 mg/kg, route intraperitoneal. As to conditions: in vivo. Summed up: (§1)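 Open-field test 40 min after ip dosing: mice placed singly in 40 × 60 × 50 cm box with 12 floor squares; squares crossed with all four paws counted over 3 min; n = 6; one-way ANOVA with Tukey.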

The subject of data set [2] is Mus musculus. The data set is described as follows: CNS toxicity in Swiss Webster mouse assessed as reduction in motor performance at 10 mg/kg, ip after 40 mins by rotarod test. It counts as organism-based. More on the design: dose 10 mg/kg, route intraperitoneal. As to conditions: in vivo. The procedure, abridged:
(§2)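 Rota-rod test: 3 cm bar at 8 rpm; mice pre-selected 24 h earlier by remaining on bar for two consecutive 120 s periods; placed on rod 40 min after ip dosing; time on bar recorded up to 120 s; n = 6; one-way ANOVA with Tukey.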

The subject of data set [3] is Mus musculus. The data set is described as follows: Antinociceptive activity in Swiss Webster mouse assessed as inhibition of formalin-induced late phase pain response at 5 mg/kg, ip dosed 40 mins before formalin injection. It counts as functional, organism-based. Also noted: dose 5 mg/kg. The procedure, abridged:
(§3)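 Mice acclimated 30 min in chamber, dosed ip 40 min before sc injection of 20 μL 2.5% formalin into dorsal hind paw; licking time of injected paw scored 0−10 min (early phase) and 10−30 min (late phase); n = 7−10; ANOVA with Tukey.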

In data set [4] the test system is Mus musculus. Kind of data set: Antinociceptive activity in Swiss Webster mouse assessed as increase in reaction time at 5 mg/kg, ip measured after 3 hrs by tail flick test. It counts as functional, organism-based. Also noted: dose 5 mg/kg. Summed up:
(§4)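 Mice habituated to restraint cylinder 20 min/day for 5 days; distal 2 cm of tail immersed in 48 ± 0.5 °C water; tail withdrawal latency measured before and after ip dosing (5% DMSO/saline vehicle); 10 s cutoff; n = 6; two-way ANOVA with Bonferroni.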

Data set [5] deals with Mus musculus. The data set is described as follows: Antinociceptive activity in Swiss Webster mouse assessed as increase in latency time at 5 mg/kg, ip measured after 1 hr by hot plate test. It counts as functional, organism-based. Also noted: dose 5 mg/kg. Summed up: (§5)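 Hot plate held at 55 ± 1 °C; male Swiss Webster mice; reaction time to hind paw licking or jumping recorded before and after ip dosing (vehicle 5% DMSO in saline); data as difference from baseline; 10 s cutoff; n = 6; two-way ANOVA with Bonferroni.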

The subject of data set [6] is Mus musculus. Kind of data set: Antinociceptive activity in Swiss Webster mouse assessed as inhibition of formalin-induced early phase pain response at 5 mg/kg, ip dosed 40 mins before formalin injection. It counts as functional, organism-based. More on the design: dose 5 mg/kg. The procedure, abridged: as §3
The test system of data set [7] is Mus musculus. Kind of data set: CNS toxicity in Swiss Webster mouse assessed as effect on motor performance at 100 mg/kg, ip after 40 mins by open field test. As to conditions: in vivo. More on the design: dose 100 mg/kg, route intraperitoneal. It counts as organism-based. Summed up: as §1
For data set [8], the system named is Mus musculus. The data set is described as follows: Antiinflammatory activity in Swiss Webster mouse assessed as reduction in paw edema at 100 mg/kg, ip dosed 40 mins before CFA injection and measured 2 to 6 hrs post CFA stimulus. Also noted: dose 100 mg/kg. It counts as functional, organism-based. Summed up: (§6)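 Male Swiss Webster mice, ip pretreatment in 5% DMSO/saline 40 min before intraplantar CFA (20 μL, 1 mg/mL heat-killed M. tuberculosis). Paw volume measured by plethysmometer before and 2, 4, 6 h after CFA; edema expressed as percent increase in paw volume; n = 6 mice/group; two-way ANOVA with Bonferroni.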

Data set [9] deals with Mus musculus. The data set is described as follows: CNS toxicity in Swiss Webster mouse assessed as effect on motor performance at 100 mg/kg, ip after 40 mins by rotarod test. It counts as organism-based. Also noted: dose 100 mg/kg, route intraperitoneal. As to conditions: in vivo. Summed up:
as §2

Data set [10] relates to Mus musculus. Kind of data set: Antinociceptive activity in Swiss Webster mouse assessed as inhibition of acetic acid-induced abdominal constrictions at 25 to 100 mg/kg, ip dosed 40 mins before acetic acid injection. It counts as functional, organism-based. The note with it: Abdomen. Summed up: (§7)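 Male Swiss Webster mice dosed ip (5% DMSO in saline vehicle) 40 min before ip acetic acid 0.8% v/v, 10 mL/kg; writhes (abdominal contraction with hind-limb stretching) counted over 0−30 min; mean writhing score, n = 10 per group; ANOVA with Tukey.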

Data set [11] deals with Mus musculus. The data set is described as follows: Antinociceptive activity in Swiss Webster mouse assessed as increase in reaction time at 100 mg/kg, ip measured after 3 hrs by tail flick test. It counts as functional, organism-based. Also noted: dose 100 mg/kg. Summed up:
as §4
For orientation: In hot-plate and tail-flick tests a longer latency is read as antinociception.

Data set [12] has as its system Mus musculus. Kind of data set: Antinociceptive activity in Swiss Webster mouse assessed as inhibition of formalin-induced early phase pain response at 50 mg/kg, ip dosed 40 mins before formalin injection. It counts as functional, organism-based. More on the design: dose 50 mg/kg. Summed up:
as §3

Data set [13] has as its system Mus musculus. The data set is described as follows: Antiinflammatory activity in Swiss Webster mouse assessed as reduction in hyperalgesia at 100 mg/kg, ip dosed 40 mins before CFA injection and measured 2 to 6 hrs post CFA stimulus. It counts as functional, organism-based. More on the design: dose 100 mg/kg. Summed up: (§8)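 Male Swiss Webster mice (22−28 g) given drug ip in 5% DMSO/saline (dexamethasone in 10% ethanol/saline) 40 min before 20 μL CFA (1 mg/mL heat-killed M. tuberculosis in paraffin oil/mannide monooleate) sc into right hind paw plantar region. Mechanical threshold by von Frey filaments, up−down method, at 2, 4 and 6 h; n = 6; two-way ANOVA with Bonferroni.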

Data set [14] deals with Mus musculus. Kind of data set: Antinociceptive activity in Swiss Webster mouse assessed as increase in latency time at 100 mg/kg, ip measured after 0.5 to 2 hrs by hot plate test. It counts as functional, organism-based. More on the design: dose 100 mg/kg. Summed up:
as §5

Data set [15] concerns Mus musculus. Kind of data set: Antinociceptive activity in Swiss Webster mouse assessed as inhibition of formalin-induced late phase pain response at 50 mg/kg, ip dosed 40 mins before formalin injection. It counts as functional, organism-based. More on the design: dose 50 mg/kg. The procedure, abridged: as §3
The subject of data set [16] is Mus musculus. Kind of data set: Antinociceptive activity in Swiss Webster mouse assessed as inhibition of formalin-induced early phase pain response at 50 to 100 mg/kg, ip dosed 40 mins before formalin injection. It counts as functional, organism-based. Summed up:
as §3

Data set [17] concerns Mus musculus. The data set is described as follows: Antiinflammatory activity in Swiss Webster mouse assessed as reduction in hyperalgesia at 100 mg/kg, ip dosed 40 mins before CFA injection and measured 4 to 6 hrs post CFA stimulus. It counts as functional, organism-based. Also noted: dose 100 mg/kg. Summed up: as §8
Data set [18] has as its system Mus musculus. The data set is described as follows: Reduction in TNFalpha level in Swiss Webster mouse 100 mg/kg, ip dosed 40 mins before CFA injection and measured 3 hrs post CFA stimulus by ELISA method. It counts as functional, organism-based. More on the design: dose 100 mg/kg. As to conditions: at 100 mg/kg. Summed up: (§9)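 Mice dosed ip 40 min before intraplantar CFA; paw skin removed under terminal halothane anesthesia; proteins extracted at 100 mg tissue/mL PBS with 0.4 M NaCl, 0.05% Tween 20 and protease inhibitors; centrifuged 3000g for 10 min; supernatant IL-1β or TNF-α measured by ELISA as pg/mL; n = 6.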
For orientation: In an ELISA, binding on a coated surface is turned into a signal by an enzyme label.

For data set [19], the system named is Mus musculus. Kind of data set: Antiinflammatory activity in Swiss Webster mouse assessed as reduction in paw edema at 50 to 100 mg/kg, ip dosed 40 mins before CFA injection and measured 2 to 4 hrs post CFA stimulus. It counts as functional, organism-based. Summed up:
as §6

The test system of data set [20] is Mus musculus. The data set is described as follows: Reduction in IL1-beta level in Swiss Webster mouse 100 mg/kg, ip dosed 40 mins before CFA injection and measured 3 hrs post CFA stimulus by ELISA method. Also noted: dose 100 mg/kg. The note with it: at 100 mg/kg. It counts as functional, organism-based. Summed up: as §9
Data set [21] has as its system Mus musculus. Kind of data set: Antinociceptive activity in Swiss Webster mouse assessed as inhibition of formalin-induced late phase pain response at 50 to 100 mg/kg, ip dosed 40 mins before formalin injection. It counts as functional, organism-based. The procedure, abridged:
as §3

In data set [22] the test system is Mus musculus. The data set is described as follows: Antiinflammatory activity in Swiss Webster mouse assessed as reduction in hyperalgesia at 100 mg/kg, ip dosed 40 mins before CFA injection and measured 2 hrs post CFA stimulus. It counts as functional, organism-based. Also noted: dose 100 mg/kg. Summed up:
as §8

In data set [23] the test system is Mus musculus. The data set is described as follows: Antinociceptive activity in Swiss Webster mouse assessed as inhibition of acetic acid-induced abdominal constrictions at 25 mg/kg, ip dosed 40 mins before acetic acid injection. More on the design: dose 25 mg/kg. As to conditions: Abdomen. It counts as functional, organism-based. The procedure, abridged:
as §7

`CN1C(=O)CN=C(c2ccccc2)c2cc(Cl)ccc21` [DIAZEPAM]: the Activity entry in the data set on Mus musculus [1] and in the data set with Mus musculus [2] was “Toxic” each time.
For `CN1CC[C@]23c4c5ccc(O)c4O[C@H]2[C@@H](O)C=C[C@H]3[C@H]1C5`, the inhibition entry in the data set on Mus musculus [3] and in the data set with Mus musculus [6] was “Active” throughout. Besides, the result in the data set with Mus musculus [4] and in the data set with Mus musculus [5] was Active.
In the case of `C[C@]12C(=O)C=CC=C1[C@@H](O)C[C@@H]1[C@@H]2CC[C@@]2(O)C(=O)O[C@@]3(C)[C@H]4C[C@]5(C)[C@@H](CO[C@@]16O[C@]23[C@H]5C6=O)C(=O)O4` [PHYSALIN G], the Activity entry with Mus musculus [7] and in the data set on Mus musculus [9] was “Non-toxic” each time. For the same compound, the inhibition result with Mus musculus [8] and in the data set on Mus musculus [13] was “inactive” in each case. The inhibition entry in the data set with Mus musculus [10] was “Dose-dependent effect”. Further, the result in the data set with Mus musculus [11] and in the data set with Mus musculus [14] was Active. Moreover, the inhibition result in the data set with Mus musculus [12] and in the data set on Mus musculus [15] was “Active” in each case.
As for `C[C@@]12C[C@H]3OC(=O)[C@@H]1CO[C@]14O[C@]5([C@H]2C1=O)[C@@](O)(CC[C@H]1[C@H]4C[C@H]2O[C@]24CC=CC(=O)[C@]14C)C(=O)O[C@@]35C` [PHYSALIN F], the inhibition result in the data set with Mus musculus [16], in the data set with Mus musculus [18], with Mus musculus [19], in the data set on Mus musculus [21], in the data set on Mus musculus [22] and in the data set on Mus musculus [23] was “Active” each time. Besides, the Activity result in the data set with Mus musculus [7] and in the data set on Mus musculus [9] was “Non-toxic” each time. The inhibition result with Mus musculus [17] and in the data set with Mus musculus [20] was “inactive” throughout. Also, the result with Mus musculus [11] and in the data set on Mus musculus [14] was Active.
